# PostGolgi ctrl: inhibits growth of the yeast control strain; inhibition, % at 10 µM; efflux-deficient yeast background strain, growth absorbance A615, 16 h; AID 738; 5% of 98,000 active
# Cav3 T inh: human Cav3.2 channel inhibition, primary screen; B-score at 10 µM; Cav3.2-expressing cells, Fluo-4 calcium fluorescence FDSS; hits give low values; O95180; 4% of 100,000 active;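 active = single-dose well whose peak fluorescence ratio is a statistical outlier from its plate by either plate-standardised score or position-corrected B-score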
# tolC growth inh: growth inhibitors of E. coli BW25113 tolC mutant. 2.2% of 65,000 active. growth inhibition, % at 10 µM (by protocol). OD615;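 active = growth inhibition at or above a cutoff equal to the mean over every tested compound plus 3 SD, cut at about 60% in these data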;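 also: growth measured after 20 h incubation at 37 °C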
#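 Test system: tolC-deleted E. coli BW25113 | Medium: LB with kanamycin 50 µg/mL | Compound dosing: Single concentration, 10 µM final per compound | Schedule: 37 °C, 20 h exposure | Measured by: OD at 615 nm | Evaluation: Percent growth inhibition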
# PostGolgi yeast: growth inhibition of a yeast mutant, post-Golgi transport screen | post-Golgi transport phenotypic cell assay | inhibition, % at 10 µM | 0.9% of 98,000 active | AID 739;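 also: yeast cells grown in 1536-well plates; yeast grown about 18 h at 30C before absorbance read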
# PTK2B oligo ant: blocks oligomerization of human Pyk2 in cells; Q14289; Q293 cells, Pyk2 FERM NanoBiT luminescence; hits give low values; z-score (the deposit names both 25 µM and 10 µM); 0.83% of 99,000 active;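 active = Z-score of -3 or lower, scaled per plate to the spread of control and sample wells; inactive = z-score above -3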;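 also: negative z-score means lost luminescence so less FERM oligomerization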
# Ecoli WT expand: E. coli BW25113 growth inhibition, expanded screen; OD600 absorbance; 0.15% of 98,000 active; growth inhibition, % at 100 µM; AID 710;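 active = growth inhibition above about 50% at one test dose, limit read from the data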;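 also: growth measured after 20 h incubation at 37 °C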
# * marks the source's active call; other numbers are inactive results; . = no result given. Rows were chosen to be rich in hits. Some 8.7% of all compounds tested hit in one or more screens of this group. Rule as the data show it, unless noted: active = inhibition above about 30%; inactive = the rest.
SMILES,PostGolgi ctrl,Cav3 T inh,tolC growth inh,PostGolgi yeast,PTK2B oligo ant,Ecoli WT expand
O=C(N/N=C/C1C(c2ccccc2)C1(Cl)Cl)c1cccc(Br)c1 (stereo not drawn),10,-6.7*,.,2,-1.1,0
CCOC(=O)COc1ccc(C(=O)NC2CCCCC2)cc1,6,0.73,-11,-5,-0.28,2
COc1ccc(S(=O)(=O)NCCSCc2cccc(C)c2)cc1Br,37*,-1.7,.,0,-1.5,-20
Cc1oc(-c2ccc(Cl)cc2)nc1CN1CCC(C(=O)N2CCN(c3ccccn3)CC2)CC1,.,.,7,.,.,.
OCC1CCCN1C(=S)Nc1ccccc1 (stereo not drawn),3,0.11,.,1,0.36,3
O=C(/C=C/c1ccccc1Cl)c1cccnc1,10,-0.81,.,-12,-0.91,5
O=C(O)CN1C(=O)SC(Nc2ccccc2)C1=O (stereo not drawn),.,-0.13,.,.,0.78,.
O=C(Nc1ccc(-c2csc(Nc3cccc(C(F)(F)F)c3)n2)cc1)c1cc([N+](=O)[O-])cc(C(F)(F)F)c1,.,-0.76,.,.,.,.
Cc1ccc(S(=O)(=O)CCC(=O)c2ccc(O)cc2O)cc1,5,2.6,13,-2,0.03,50*
Cc1ccccc1Cn1c(Cc2ccccc2)nc2ccccc21,34*,-5.5*,.,-12,-1.7,-3
C=CCn1c(=O)c2c(C)c(C)sc2n2c(Nc3ccccc3)nnc12,17,0.84,2,2,-3*,-6
C=CCNC(=O)COc1ccc(Br)cc1Cl,8,-0.27,-2,-1,2,0
Cc1ccc(C2C(C(=O)c3sc(C)nc3C)=C(O)C(=O)N2CCCN(C)C)o1 (stereo not drawn),.,.,-22,.,.,.
CCn1nnc(-c2ccccc2NC(=O)c2cnccn2)n1,.,1.1,.,.,-0.11,.
O=c1nc2c(-c3ccccc3F)n[nH]n2c2ccccc12,25,0.015,0,-4,-0.99,-2
CC1CCCN(C(=O)c2ccc3c(=O)n(Cc4ccc5c(c4)OCO5)c(=S)[nH]c3c2)C1 (stereo not drawn),47*,-5.3*,.,-1,-0.44,-4
Cc1ccc(CCNC(=O)C2CCCN(C(=O)c3cc4sccc4n3C)C2)cc1 (stereo not drawn),4,-4.8*,16,5,-0.43,4
COc1ccc(C2=NN(C(C#N)c3ccc(OC)c(OC)c3)C(c3ccccc3)C2)cc1 (stereo not drawn),2,-1.7,.,2,-0.6,-21
CCN(CC)S(=O)(=O)c1cccc(-c2nnc(SCc3nnc(-c4ccccc4)o3)n2C)c1,-4,1.9,.,4,1.5,0
Cc1ccc(-c2noc(CCC(=O)N(C)c3ccccc3C)n2)cc1,20,-5.6*,11,0,-1.2,1
O/N=C1\CCc2cc(Cl)ccc21,10,2.4*,15,11,0.2,14
O=C(c1ccco1)N1CCN(C(c2ccc(F)cc2)c2nnnn2CC2CCCO2)CC1 (stereo not drawn),6,0.28,-18,2,-0.5,0
CCOC(=O)CNC1CC(=O)N(c2cccc(Cl)c2)C1=O (stereo not drawn),1,-0.43,.,1,0.73,-9
Cc1cccc(-n2ncc3c(N(C)Cc4ccccc4)ncnc32)c1,.,0.24,93*,.,.,.
Cc1cc(C)c(S(=O)(=O)Nc2ccc(OCC(=O)O)cc2)c(C)c1,41*,-0.2,7,6,.,3
SMILES,PostGolgi ctrl,Cav3 T inh,tolC growth inh,PostGolgi yeast,PTK2B oligo ant,Ecoli WT expand
FC(F)(F)c1cc(Oc2ccccc2)nc(-c2ccccn2)n1,8,-0.42,.,0,0.11,0
CCN(CC)S(=O)(=O)c1cccc(NC(=O)C2SC(=Nc3ccc(C)cc3C)C(C(=O)NC(C)COC)=C2N)c1 (stereo not drawn),6,-8.6*,.,-2,-0.74,-12
O=C(Nn1cnnc1)c1cc2c(s1)CCCCC2,3,.,0,-2,1,-2
Cc1cc(C)c(NC(=O)C2CCCN2C(=O)NC2CCCCC2)c(C)c1 (stereo not drawn),.,0.88,.,.,-0.55,.
Cc1cc(C)nc(N(C#N)Cc2cccc3ccccc23)n1,27,-5.2*,.,2,-2.2,-4
COc1cc(CNCC(O)c2ccccc2)ccc1OCc1ccc(Cl)nc1 (stereo not drawn),4,-0.63,.,0,1.3,6
O=[n+]1c2c(n([O-])c3cc(F)c(N4CCCC4)cc31)CCC2,.,.,-1,.,0.25,.
CCCCOc1ccccc1Cn1c(=O)oc2ccc(C)cc21,18,-1.8,70*,4,-2.5,-1
[O-][n+]1c2c(c3c4non(O)c4ccc31)CCCC2,82*,-6.8*,.,31*,-1.4,4
CCCCn1c(CN2CCN(c3ccccc3)CC2)nc2c1c(=O)n(C)c(=O)n2C,15,-0.37,5,-8,.,-3
Cc1oc(-c2ccc(Cl)cc2)nc1CN1CCC(C(=O)NCc2cccs2)CC1,4,-7.5*,.,-1,0.49,-5
Cc1ccc(C)c(N2CCN(C(=O)c3ccccc3Br)CC2)c1,29,-3.8,69*,1,-0.76,-8
Cc1ccc(Cl)cc1N1CCN(C(=O)c2ccc(NS(=O)(=O)c3c(C)noc3C)cc2)CC1,-5,.,71*,1,0.66,-19
CCOc1ccccc1C1NC(=O)NC(C)=C1C(=O)OC1CCCCC1 (stereo not drawn),28,-2.3,29,15,-1.7,-1
O/N=C1\CC/C(=N\O)c2nn(-c3ccc(Cl)cc3Cl)nc21,17,0.13,8,0,-2.7,0
O=C(Nc1ccc2snnc2c1)Nc1cccc2ccccc12,49*,-0.81,.,6,-0.96,-3
O=C(N/N=C/c1ccc(Br)cc1)c1ccccc1-n1cccc1,31*,-2.6,.,-1,-0.99,-4
CCN(CC)C(=O)CSc1nc2nc(C)cc(C)c2c(=O)[nH]1,7,0.36,.,-4,-0.02,-9
CCOc1ccc2nc(NC(=O)CN3CCC(n4nnc5cc(F)ccc54)CC3)sc2c1,34*,-2.7,79*,10,-3.3*,-13
Cc1nn(-c2ccccn2)c(C)c1Oc1ccccc1O,0,0.33,5,34*,-0.09,2
Nc1ccccc1OCCOCCOCCOc1ccccc1N,18,-1.1,-16,-1,1.8,4
O=C(CN1C(=O)c2ccccc2C1=O)NN1C(=O)c2ccccc2C1=O,0,0.16,.,5,1.9,-9
COc1ccccc1C(c1nnnn1CCc1ccccc1)N1CCN(c2ccccc2)CC1 (stereo not drawn),4,-5.9*,14,-2,-2,-12
Cc1ccc(OCCNC(=O)c2ccccc2N)cc1,-2,-0.011,13,6,.,1
CN(C)/C=C(\C#N)C(=O)c1cccc(Oc2ccc(Br)cc2)c1,25,-4.2*,.,-5,0.69,7
CCCCOc1ccc(-c2nnn(CC(=O)Nc3ncc(CC(=O)OCC)s3)n2)cc1,1,-2.4,-12,9,1.2,-6
COc1ccc(CCNC(=O)CCC2COc3ccccc3O2)cc1OC (stereo not drawn),-2,0.8,.,14,0.81,11
Cn1c(=O)c2ncn(CC(=O)Nc3cccc(-c4nc5ccccc5s4)c3)c2n(C)c1=O,1,0.066,.,2,-0.67,-16
